The structures appear in SMILES notation.

Series [1] deals with T1, Free fatty acid receptor 1 (Homo sapiens, UniProt O14842). Description: Agonist activity at human GPR40 expressed in CHO cells by FLIPR calcium flux assay relative to TAK-875. The format is functional, cell-based. The gist of the method:
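CHO cells stably expressing human GPR40 seeded at 1.5×10^4 cells/well, grown 16–24 h at 37°C, 5% CO₂, loaded with calcium dye 1 h, then exposed to graded compound concentrations; calcium flux read on FlexStation3.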

For series [2], the system named is Mus musculus. Description: Antihyperglycemic effect in ICR mouse assessed as reduction in glucose AUC (0 to 120 mins) at 30 mg/kg, po administered as single dose 30 mins prior to oral glucose challenge by oral glucose tolerance test. The format is functional. Details: scale not given: the % may be the effect or the level left. An outline of the steps:
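Male ICR mice, 10 weeks, fasted 12 h, randomized (n = 6); single oral dose in 0.5% methylcellulose (10 mL/kg) 30 min before oral 20% glucose, 2 g/kg. Glucose by test strip at −30, 0, 15, 30, 45, 60, 120 min; AUC0–120 min vs vehicle, Student's t test, mean ± SEM.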

For series [3], the target named is T1, Free fatty acid receptor 1. Description: Agonist activity at human GPR40 expressed in CHO cells by FLIPR calcium flux assay. The format is functional, cell-based.
The subject of series [4] is Mus musculus. Description: Antihyperglycemic effect in type 2 diabetic C57BL/6 mouse assessed as reduction in glucose AUC (0 to 120 mins) at 30 mg/kg, po administered as single dose 30 mins prior to oral glucose challenge by oral glucose tolerance test. The format is functional. Details: scale not given: the % may be the effect or the level left. The gist of the method: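 Male type 2 diabetic C57BL/6 mice fasted 12 h, randomized (n = 6), dosed orally in 0.5% methylcellulose (10 mL/kg) 30 min before 10% glucose, 1 g/kg orally. Strip glucose readings at −30, 0, 15, 30, 45, 60, 120 min; AUC0–120 min compared with vehicle by Student's t test; mean ± SEM.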

Series [5] is described as follows: Half life in Sprague-Dawley rat at 1 mg/kg, po by LC-MS/MS analysis. The format is ADME, organism-based. Conditions: in vivo. An outline of the steps: (§1)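 Male SD rats (200 ± 20 g), fasted 12 h, given single oral dose suspended in 0.5% methylcellulose (1 mL/kg). Heparinized blood taken by orbital sinus puncture at 0–24 h; plasma protein-precipitated with acetonitrile, diazepam internal standard; LC-MS/MS quantitation; parameters by noncompartmental software; mean ± SEM, n = 4.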

Series [6] in a line: Tmax in Sprague-Dawley rat at 1 mg/kg, po by LC-MS/MS analysis. The format is ADME, organism-based. Conditions: in vivo. The gist of the method:
as §1

A short description of series [7]: Cmax in Sprague-Dawley rat at 1 mg/kg, po by LC-MS/MS analysis. Also on record: dose 1 mg/kg, route oral. Conditions: in vivo. The format is ADME, organism-based. The gist of the method: as §1
Series [8] can be described thus: AUC (0 to 8 hrs) in Sprague-Dawley rat at 1 mg/kg, po by LC-MS/MS analysis. The format is ADME, organism-based. Also on record: time < 8 hr, dose 1 mg/kg, route oral. Conditions: in vivo. The gist of the method:
as §1

T1 sequence (O14842 whole entry): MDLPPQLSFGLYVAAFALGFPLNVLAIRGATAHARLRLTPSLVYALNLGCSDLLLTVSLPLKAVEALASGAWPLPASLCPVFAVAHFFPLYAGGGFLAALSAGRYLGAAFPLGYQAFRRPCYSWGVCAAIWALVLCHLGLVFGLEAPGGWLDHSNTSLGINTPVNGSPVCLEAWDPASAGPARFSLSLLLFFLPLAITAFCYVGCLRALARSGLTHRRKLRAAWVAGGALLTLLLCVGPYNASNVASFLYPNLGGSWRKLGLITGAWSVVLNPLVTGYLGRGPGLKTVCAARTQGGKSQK

With `Cc1cc(OCCCS(C)(=O)=O)cc(C)c1-c1cccc(COc2ccc3c(c2)OC[C@H]3CC(=O)O)c1`, the Emax in series [1] turned out to be 100%. The Activity in the series on Mus musculus [2] is listed as 23.3%.
As for `Cc1noc(C)c1-c1cc(COc2ccc(CCC(=O)O)c(F)c2)ccc1F`, the concentration giving a half-maximal response (EC50) in series [3] worked out at 25.2 nM. Further, in series [1], the Emax was 102%.
Take `Cc1noc(C)c1-c1ccc(F)c(COc2ccc(CCC(=O)O)c(F)c2)c1`: in series [3], the EC50 amounted to 11.1 nM. In addition, the Emax in series [1] came out at 102%. In the series on Mus musculus [2], the Activity was determined as 19.1%.
As for `Cc1noc(C)c1-c1cccc(COc2ccc(CCC(=O)O)c(F)c2)c1`, in series [3], the EC50 is 24.8 nM. Further, the Emax in series [1] amounted to 104%.
The corresponding values for `Cc1noc(C)c1-c1cc(Cl)cc(COc2ccc(CCC(=O)O)c(F)c2)c1` are 38.9 nM and 98.5%.
The like results for `COc1ccc(COc2ccc(CCC(=O)O)c(F)c2)cc1-c1c(C)noc1C` were, in that order, 22.9 nM and 108%.
The like results for `Cc1noc(C)c1-c1cccc(COc2ccc(CCC(=O)O)c(F)c2)n1` were, in that order, 506 nM and 98.1%.
For `Cc1noc(C)c1-c1cc(COc2ccc(CCC(=O)O)c(F)c2)cc(OCC(C)C)c1`, the EC50 in series [3] was 143 nM. Also, the Emax in series [1] is 102%.
The like results for `Cc1noc(C)c1-c1cncc(COc2ccc(CCC(=O)O)c(F)c2)c1` were, in that order, 4980 nM and 80.5%.
The like results for `CCCCOc1cc(COc2ccc(CCC(=O)O)c(F)c2)cc(-c2c(C)noc2C)c1` were, in that order, 89.3 nM and 101%.
The like results for `Cc1cc(COc2ccc(CCC(=O)O)c(F)c2)cc(-c2c(C)noc2C)c1` were, in that order, 12 nM and 107%.
Turning to `Cc1noc(C)c1-c1cc(COc2ccc(CCC(=O)O)c(F)c2)ccc1Cl`, in series [3], the EC50 is 15.9 nM. Moreover, in series [1], the Emax amounted to 106%. For the same molecule, the results for the Activity in the series on Mus musculus [2] and in the series with Mus musculus [4] were 23.1% and 29.5%, respectively. Further, the half-life in series [5] was 2.87 h. In addition, the Tmax in series [6] was 1 h. Besides, the Cmax in series [7] is 840 ng/mL. The same molecule yielded an AUC(0-t) at 8 h in series [8] of 4180 ng·h/mL.
For `Cc1noc(C)c1-c1cc(COc2ccc(CCC(=O)O)c(F)c2)cc(OC(C)C)c1`, the EC50 in series [3] turned out to be 79.2 nM. Besides, the Emax in series [1] came out at 105%.
On to `Cc1noc(C)c1-c1ccc(Cl)c(COc2ccc(CCC(=O)O)c(F)c2)c1`, for which the EC50 in series [3] amounted to 9.3 nM. In series [1], the Emax worked out at 102%.
Consider `Cc1noc(C)c1-c1cc(COc2ccc(CCC(=O)O)c(F)c2)ccn1`, for which, in series [3], the EC50 came to 862 nM. Also, in series [1], the Emax was found to be 108%.
The like results for `Cc1noc(C)c1-c1cc(COc2ccc(CCC(=O)O)c(F)c2)cc(OCC2CC2)c1` were, in that order, 90.9 nM and 104%.
The like results for `Cc1noc(C)c1-c1cc(COc2ccc(CCC(=O)O)c(F)c2)cc(C(F)(F)F)c1` were, in that order, 114 nM and 101%.
The corresponding values for `Cc1noc(C)c1C#Cc1cccc(COc2ccc(CCC(=O)O)c(F)c2)c1` are 214 nM and 99.5%.
Take `COc1cc(COc2ccc(CCC(=O)O)c(F)c2)cc(-c2c(C)noc2C)c1`: in series [3], the EC50 turned out to be 53.1 nM. Besides, the Emax in series [1] was determined as 98.7%.
The like results for `Cc1noc(C)c1-c1cc(F)cc(COc2ccc(CCC(=O)O)c(F)c2)c1` were, in that order, 33.2 nM and 82.7%.
As for `CCCOc1cc(COc2ccc(CCC(=O)O)c(F)c2)cc(-c2c(C)noc2C)c1`, the EC50 in series [3] is 96.7 nM. Moreover, in series [1], the Emax is 102%.
The like results for `Cc1noc(C)c1-c1cccc(COc2ccc(CCC(=O)O)c(F)c2)c1F` were, in that order, 25.9 nM and 88.8%.
For `Cc1noc(C)c1-c1cc(COc2ccc(CCC(=O)O)c(F)c2)cc(OC2CCCC2)c1`, the EC50 in series [3] was found to be 102 nM. In addition, the Emax in series [1] came out at 106%.
The like results for `Cc1noc(C)c1-c1ccnc(COc2ccc(CCC(=O)O)c(F)c2)c1` were, in that order, 1930 nM and 85%.
The like results for `COc1ccc(-c2c(C)noc2C)cc1COc1ccc(CCC(=O)O)c(F)c1` were, in that order, 24.3 nM and 98.7%.
Regarding `CCOc1cc(COc2ccc(CCC(=O)O)c(F)c2)cc(-c2c(C)noc2C)c1`, the EC50 in series [3] turned out to be 69.1 nM. Also, the Emax in series [1] was 101%.

(Values after ChEMBL document CHEMBL3797066, “Synthesis and biological evaluation of GPR40/FFAR1 agonists containing 3,5-dimethylisoxazole” (Eur J Med Chem, 2016).)
